Among the data in ChEMBL document CHEMBL4196013, “Ridaifen-F conjugated with cell-penetrating peptides inhibits intracellular proteasome activities and induces drug-resistant cell death” (Eur J Med Chem, 2018) are IC50, CC50 and Activity values, retold here.

The target in experiment [1] is T1, Proteasome Macropain subunit MB1 (Homo sapiens, UniProt P28074).
T1 sequence (P28074 whole entry): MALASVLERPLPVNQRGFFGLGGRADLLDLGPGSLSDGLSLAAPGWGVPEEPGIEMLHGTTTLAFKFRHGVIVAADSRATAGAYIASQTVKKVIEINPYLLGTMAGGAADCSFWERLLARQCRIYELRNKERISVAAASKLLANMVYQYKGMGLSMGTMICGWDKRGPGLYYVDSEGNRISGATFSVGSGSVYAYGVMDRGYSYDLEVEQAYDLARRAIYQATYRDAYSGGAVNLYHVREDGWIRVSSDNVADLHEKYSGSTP
As to the kind of experiment: Inhibition of chymotrypsin-like activity of human 20S proteasome using Suc-LLVY-MCA as substrate measured for 1 hr by fluorescence assay. The method in brief:
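Purified human 20S proteasome with 50 µM fluorogenic substrate in 25 mM HEPES pH 8.0, 0.5 mM EDTA, 0.03% SDS. Inhibitor range 0.1–10 µM, with the table footnote giving 0.5–8 µM. IC₅₀ from inhibition curves; n = 3.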

The target of experiment [2] is T1, Proteasome Macropain subunit MB1. As to the kind of experiment: Inhibition of chymotrypsin-like activity of human 26S proteasome using Suc-LLVY-MCA as substrate measured for 1 hr by fluorescence assay. The method in brief: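 Purified 26S proteasome with 50 µM fluorogenic substrate in 50 mM HEPES pH 7.5, 40 mM KCl, 5 mM MgCl₂, BSA, 0.5 mM ATP, 1 mM DTT. Inhibitor range 0.1–40 µM. AMC fluorescence monitored 1 h at 37 °C. IC₅₀ from inhibition curves; n = 3.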

Experiment [3] has the same target. As to the kind of experiment: Inhibition of chymotrypsin-like activity of human 26S proteasome using Z-LLE-MCA as substrate measured for 1 hr in presence of ATPgammaS by fluorescence assay.
Experiment [4] shares this target. As to the kind of experiment: Inhibition of chymotrypsin-like activity of 26S proteasome in human KMS11 cells using […] as substrate after 24 to 48 hrs by luminescence-based assay. It is filed as cell-based. Put shortly:
(§1)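 Intracellular proteasome assay. Cells seeded in triplicate at 5 × 10³ cells/well and incubated 24 or 48 h with 0.1–10 µM inhibitor, 0.5% final DMSO. Proteasome-Glo reagent with aminoluciferin-linked peptide substrates lyses the cells; luminescence read after 15 min. IC₅₀ taken from inhibition curves.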

The target is the same in experiment [5]. As to the kind of experiment: Inhibition of chymotrypsin-like activity of 26S proteasome in human RPMI8226 cells using […] as substrate after 24 to 48 hrs by luminescence-based assay. It is filed as cell-based. The method in brief:
as §1

Experiment [6] deals with KMS-11. In words: Cytotoxicity against human KMS11 cells after 24 to 48 hrs by CellTiter-Glo assay. The class given is functional. Put shortly:
(§2)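 RPMI8226 or KMS-11 cells seeded in triplicate wells at 5 × 10² cells/well and exposed to 0.1–10 µM compound (DMSO) for 24 or 48 h. Survival read as cellular ATP level; Cyt₅₀ derived from concentration–survival curves.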

For experiment [7], the system named is RPMI-8226. As to the kind of experiment: Cytotoxicity against human RPMI8226 cells after 24 to 48 hrs by CellTiter-Glo assay. It is filed as functional. Put shortly: as §2
Experiment [8] relates to KMS-11. In words: Cytotoxicity against human KMS11 cells at 10 uM by CellTiter-Glo assay. The class given is functional, cell-based. The conditions noted are these: TDE = time-dependent effect. The method in brief: (§3)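 Cells cultured with each compound at 10 µM, with viability followed over time by ATP assay. Mock-treated cells define 100%; values are means of three independent experiments.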

The subject of experiment [9] is RPMI-8226. As to the kind of experiment: Cytotoxicity against human RPMI8226 cells assessed as reduction in cell viability at 10 uM after 2 to 48 hrs by CellTiter-Glo assay. The class given is functional, cell-based. Put shortly: as §3

Active and inactive are the calls of the source. The calls are words filed in the database; no cut-off is given here. Peptide text beside a SMILES is read from it. * marks the point of attachment. X1 = CCC(=C(c1ccc(OCCN2CCCCCC2)cc1)c1ccc(OCCN2CCCCCC2)cc1)c1cccc(C(=O)*)c1

As for `CCC(=C(c1ccc(OCCN2CCCCCC2)cc1)c1ccc(OCCN2CCCCCC2)cc1)c1cccc(C(=O)NCC(=O)N[C@@H](CCCNC(=N)N)C(=O)N[C@@H](CCCNC(=N)N)C(=O)N[C@@H](CCCNC(=N)N)C(=O)N[C@@H](CCCNC(=N)N)C(=O)N[C@@H](CCCNC(=N)N)C(=O)N[C@@H](CCCNC(=N)N)C(=O)N[C@@H](CCCNC(=N)N)C(=O)N[C@@H](CCCNC(=N)N)C(N)=O)c1`, the IC50 is greater than 50 µM in experiment [1]; 5.5 µM in [2]; 2.4 µM in experiment [3]; 6.3 µM in experiment [4]; 5.7 µM in [5]. The CC50 with KMS-11 [6] was 7.2 µM; in the experiment on RPMI-8226 [7] it was 4.3 µM. In addition, the Activity entry with KMS-11 [8] is “Tde”. Also, the result in the experiment on RPMI-8226 [9] was Active.

As for `CCC(=C(c1ccc(OCCN2CCCCCC2)cc1)c1ccc(OCCN2CCCCCC2)cc1)c1cccc(CNC(=O)CN[C@@H](CCCNC(=N)N)C(=O)N[C@@H](CCCNC(=N)N)C(=O)N[C@@H](CCCNC(=N)N)C(=O)N[C@@H](CCCNC(=N)N)C(=O)N[C@@H](CCCNC(=N)N)C(=O)N[C@@H](CCCNC(=N)N)C(=O)NC(C)=O)c1`, the values for the IC50 in [1] and in experiment [2] were greater than 8 µM and greater than 40 µM, respectively.

For `N=C(N)NCCC[C@H](NC(=O)[C@H](CCCNC(=N)N)NC(=O)[C@H](CCCNC(=N)N)NC(=O)[C@H](CCCNC(=N)N)NC(=O)[C@H](CCCNC(=N)N)NC(=O)[C@H](CCCNC(=N)N)NC(=O)[C@H](CCCNC(=N)N)NC(=O)[C@H](CCCNC(=N)N)NC(=O)CN)C(N)=O`, the IC50 in [1] was greater than 8 µM; in [2], greater than 40 µM.

As to Ac-RRRRRRRRG-OH, the figures for the IC50 in [1] and in experiment [2] were greater than 8 µM and greater than 40 µM, respectively.

As for `CCC(=C(c1ccc(OCCN2CCCCCC2)cc1)c1ccc(OCCN2CCCCCC2)cc1)c1ccccc1`, the IC50 in experiment [1] is 1.02 µM; in experiment [2] it was greater than 100 µM; in [5], 11 µM. In the experiment on RPMI-8226 [7], the CC50 was determined as 3.6 µM. Further, in the experiment on KMS-11 [8], the Activity entry was “Tde”. Besides, in the experiment on RPMI-8226 [9], the result was Active.

Consider `CCC(=C(c1ccc(OCCN2CCCCCC2)cc1)c1ccc(OCCN2CCCCCC2)cc1)c1cccc(C(=O)NCC(=O)N[C@@H](CC(C)C)C(=O)N[C@@H](CC(C)C)C(=O)N[C@H](C(=O)N[C@@H](Cc2ccc(O)cc2)C(=O)NCC(=O)NCC(N)=O)C(C)C)c1` (X1-GLLVYGG-NH2), for which the IC50 in experiment [1] turned out to be 0.89 µM; in experiment [2] it was 9.1 µM.

On to `CCC(=C(c1ccc(OCCN2CCCCCC2)cc1)c1ccc(OCCN2CCCCCC2)cc1)c1cccc(C(=O)NCC(=O)N[C@@H](CC(C)C)C(=O)N[C@@H](CC(C)C)C(=O)N[C@@H](CC(C)C)C(=O)NCC(=O)NCC(=O)NCC(=O)NCC(N)=O)c1` (X1-GLLLGGGG-NH2), for which the IC50 in [1] turned out to be 1.1 µM; in [2] it was 5 µM.

Regarding `CCC(=C(c1ccc(OCCN2CCCCCC2)cc1)c1ccc(OCCN2CCCCCC2)cc1)c1cccc(CNC(=O)CN[C@@H](CC(C)C)C(=O)N[C@@H](CC(C)C)C(=O)N[C@H](C(=O)N[C@@H](Cc2ccc(O)cc2)C(=O)NC(C)=O)C(C)C)c1`, the figures for the IC50 in experiment [1] and in experiment [2] were 0.37 µM and greater than 40 µM, respectively.

In the case of `CCC(=C(c1ccc(OCCN2CCCCCC2)cc1)c1ccc(OCCN2CCCCCC2)cc1)c1cccc(C(=O)NCC(=O)N[C@@H](CC(C)C)C(=O)N[C@@H](CC(C)C)C(=O)N[C@H](C(=O)N[C@@H](Cc2ccc(O)cc2)C(N)=O)C(C)C)c1` (X1-GLLVY-NH2), the IC50 in [1] was 0.89 µM; in [2] it was 26 µM.

Turning to `CCC(=C(c1ccc(OCCN2CCCCCC2)cc1)c1ccc(OCCN2CCCCCC2)cc1)c1cccc(C(=O)NCC(=O)N[C@@H](CCCNC(=N)N)C(=O)N[C@@H](CCCNC(=N)N)C(=O)N[C@@H](CCCNC(=N)N)C(=O)N[C@@H](CCCNC(=N)N)C(=O)N[C@@H](CCCNC(=N)N)C(=O)N[C@@H](CCCNC(=N)N)C(N)=O)c1`, the half-inhibitory concentration (IC50) in experiment [1] is greater than 8 µM; in [2] it was greater than 40 µM.

As to `CCC(=C(c1ccc(OCCN2CCCCCC2)cc1)c1ccc(OCCN2CCCCCC2)cc1)c1cccc(C(=O)NCC(=O)N[C@@H](CCCNC(=N)N)C(=O)N[C@@H](CCCNC(=N)N)C(=O)N[C@@H](CCCNC(=N)N)C(=O)N[C@@H](CCCNC(=N)N)C(=O)N[C@@H](CCCNC(=N)N)C(=O)N[C@@H](CCCNC(=N)N)C(=O)N[C@@H](CCCNC(=N)N)C(=O)N[C@@H](CCCNC(=N)N)C(=O)NC(C)=O)c1`, the half-inhibitory concentration (IC50) in experiment [1] was greater than 40 µM; in [2], 9.4 µM; in experiment [3] it was 6 µM; in experiment [4], 2.1 µM; in [5], 2.1 µM. Moreover, the figures for the 50% cytotoxic concentration (CC50) with KMS-11 [6] and in the experiment with RPMI-8226 [7] were 4.5 µM and 2.7 µM, respectively. Also, the Activity result with KMS-11 [8] is “Tde”. The result with RPMI-8226 [9] was Active.

`CC[C@]1(O)C[C@@H]2CN(CCc3c([nH]c4ccccc34)[C@@](C(=O)OC)(c3cc4c(cc3OC)N(C)[C@H]3[C@@](O)(C(=O)OC)[C@H](OC(C)=O)[C@]5(CC)C=CCN6CC[C@]43[C@@H]65)C2)C1` [VINBLASTINE]: the figures for the IC50 in [1] and in experiment [2] were 4.58 µM and greater than 40 µM, respectively.

Turning to `CCC(=C(c1ccc(OCCN2CCCCCC2)cc1)c1ccc(OCCN2CCCCCC2)cc1)c1cccc(C(=O)NCC(=O)N[C@@H](CC(C)C)C(=O)N[C@@H](CC(C)C)C(=O)N[C@@H](CCC(=O)O)C(N)=O)c1`, the IC50 was 6.1 µM in experiment [1] and 24 µM in experiment [2].

With `CCC(=C(c1ccc(OCCN2CCCCCC2)cc1)c1ccc(OCCN2CCCCCC2)cc1)c1cccc(CNC(=O)CN[C@@H](CCCNC(=N)N)C(=O)N[C@@H](CCCNC(=N)N)C(=O)N[C@@H](CCCNC(=N)N)C(=O)N[C@@H](CCCNC(=N)N)C(=O)NC(C)=O)c1`, the IC50 was greater than 8 µM in [1] and greater than 40 µM in experiment [2].

In the case of `CCC(=C(c1ccc(OCCN2CCCCCC2)cc1)c1ccc(OCCN2CCCCCC2)cc1)c1cccc(C(=O)NCC(=O)N[C@@H](CCCNC(=N)N)C(=O)N[C@@H](CCCNC(=N)N)C(=O)N[C@@H](CCCNC(=N)N)C(=O)N[C@@H](CCCNC(=N)N)C(N)=O)c1` (X1-GRRRR-NH2), the IC50 in experiment [1] was greater than 8 µM; in experiment [2], greater than 40 µM.
